From ChEMBL document CHEMBL1139755, “Synthesis and in vitro antibacterial activity of novel methylamino piperidinyl oxazolidinones” (2007)
In brackets after ≈: the same amount, converted by molar mass.

How the values were obtained:
Bacillus subtilis = assay: Antibacterial activity against Bacillus subtilis ATCC 6633 by broth microdilution method; type: functional
Procedure, shortened: (§1)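 Endpoint is the minimum inhibitory concentration, determined by broth microdilution against a panel of susceptible Gram-positive strains. Values are reported as a range spanning two concentrations (for example 8–16). Values above the top concentration tested are given as >16.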

[1] = test system: Staphylococcus epidermidis; assay: Antibacterial activity against Staphylococcus epidermidis ATCC 12228 by broth microdilution method; type: functional; procedure, shortened: as §1
Enterococcus faecalis [2] = assay: Antibacterial activity against Enterococcus faecalis ATCC 29212 by broth microdilution method; type: functional; procedure, shortened: as §1
Enterococcus faecalis [3] = assay: Antibacterial activity against Enterococcus faecalis ATCC 14506 by broth microdilution method; type: functional; procedure, shortened: as §1
Staphylococcus aureus [4] = assay: Antibacterial activity against Staphylococcus aureus ATCC 33591 by broth microdilution method; type: functional; procedure, shortened: as §1
Staphylococcus aureus [5] = assay: Antibacterial activity against Staphylococcus aureus ATCC 29213 by broth microdilution method; type: functional; procedure, shortened: as §1
Staphylococcus aureus [6] = assay: Antibacterial activity against Staphylococcus aureus ATCC 33592 by broth microdilution method; type: functional; procedure, shortened: as §1
Enterococcus faecalis [7] = assay: Antibacterial activity against multidrug resistant Enterococcus faecalis ATCC 700802 by broth microdilution method; type: functional
Enterococcus faecium = assay: Antibacterial activity against vancomycin-resistant Enterococcus faecium ATCC 700221 by broth microdilution method; type: functional
Staphylococcus aureus [8] = assay: Antibacterial activity against Staphylococcus aureus ATCC 25923 by broth microdilution method; type: functional; procedure, shortened: as §1
Staphylococcus aureus [9] = assay: Antibacterial activity against linezolid-resistant Staphylococcus aureus NRS 119 by broth microdilution method; type: functional
Procedure, shortened: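 Linezolid-resistant S. aureus strain obtained from NARSA; minimum inhibitory concentration found by broth microdilution and reported as a concentration range.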

Staphylococcus aureus [10] = assay: Antibacterial activity against methicillin-resistant Staphylococcus aureus ATCC 700699 by broth microdilution method; type: functional
Streptococcus pneumoniae = assay: Antibacterial activity against multidrug-resistant Streptococcus pneumoniae ATCC 700904 by broth microdilution method; type: functional
[11] = test system: Staphylococcus epidermidis; assay: Antibacterial activity against Staphylococcus epidermidis ATCC 155 by broth microdilution method; type: functional; procedure, shortened: as §1
Streptococcus pyogenes = assay: Antibacterial activity against Streptococcus pyogenes ATCC 14289 by broth microdilution method

Row | SMILES | MIC (Bacillus subtilis) [µg/mL] | MIC [1] [µg/mL] | MIC (Enterococcus faecalis [2]) [µg/mL] | MIC (Enterococcus faecalis [3]) [µg/mL] | MIC (Staphylococcus aureus [4]) [µg/mL] | MIC (Staphylococcus aureus [5]) [µg/mL] | MIC (Staphylococcus aureus [6]) [µg/mL] | MIC (Enterococcus faecalis [7]) [µg/mL] | MIC (Enterococcus faecium) [µg/mL] | MIC (Staphylococcus aureus [8]) [µg/mL] | MIC (Staphylococcus aureus [9]) [µg/mL] | MIC (Staphylococcus aureus [10]) [µg/mL] | MIC (Streptococcus pneumoniae) [µg/mL] | MIC [11] [µg/mL] | MIC (Streptococcus pyogenes) [µg/mL]
1 | CC(=O)NC[C@H]1CN(c2ccc(N(C)C3CCN(C(=O)/C=C/c4ccc5c(c4)OCO5)CC3)c(F)c2)C(=O)O1 | 2 (≈ 3.71 µM) | 8 (≈ 14.9 µM) | 8 (≈ 14.9 µM) | > 16 | 8 (≈ 14.9 µM) | > 16 | > 16 | > 16 | > 16 | > 16 | > 16 | > 16 | > 16 | > 16 | > 16
2 | CC(=O)NC[C@H]1CN(c2ccc(N(C)C3CCNCC3)c(F)c2)C(=O)O1 | > 16 | > 16 | > 16 | > 16 | > 16 | > 16 | > 16 | > 16 | > 16 | > 16 | > 16 | > 16 | > 16 | > 16 | > 16
3 | CC(=O)NC[C@H]1CN(c2ccc(N(C)C3CCN(C(=O)/C=C/c4ccco4)CC3)c(F)c2)C(=O)O1 | 2 (≈ 4.13 µM) | > 16 | > 16 | > 16 | > 16 | > 16 | > 16 | > 16 | 8 (≈ 16.5 µM) | > 16 | > 16 | 8 (≈ 16.5 µM) | > 16 | > 16 | > 16
4 | CC(=O)NC[C@H]1CN(c2ccc(N(C)C3CCN(C(=O)/C=C/c4ccccc4)CC3)c(F)c2)C(=O)O1 | 2 (≈ 4.04 µM) | 8 (≈ 16.2 µM) | > 16 | > 16 | 8 (≈ 16.2 µM) | 8 (≈ 16.2 µM) | 4 (≈ 8.09 µM) | 8 (≈ 16.2 µM) | 4 (≈ 8.09 µM) | 8 (≈ 16.2 µM) | > 16 | 8 (≈ 16.2 µM) | 8 (≈ 16.2 µM) | 4 (≈ 8.09 µM) | 8 (≈ 16.2 µM)
5 | CC(=O)NC[C@H]1CN(c2ccc(N(C)C3CCN(C(=O)/C=C/c4ccc(O)cc4)CC3)c(F)c2)C(=O)O1 | 2 (≈ 3.92 µM) | 8 (≈ 15.7 µM) | 4 (≈ 7.83 µM) | > 16 | 8 (≈ 15.7 µM) | > 16 | > 16 | 8 (≈ 15.7 µM) | 8 (≈ 15.7 µM) | 8 (≈ 15.7 µM) | > 16 | 4 (≈ 7.83 µM) | 8 (≈ 15.7 µM) | 8 (≈ 15.7 µM) | 8 (≈ 15.7 µM)
6 | CC(=O)NC[C@H]1CN(c2ccc(N(C)C3CCN(C(=O)/C=C/c4ccc([N+](=O)[O-])o4)CC3)c(F)c2)C(=O)O1 | 0.5 (≈ 0.944 µM) | 1 (≈ 1.89 µM) | 2 (≈ 3.78 µM) | 4 (≈ 7.55 µM) | 1 (≈ 1.89 µM) | 2 (≈ 3.78 µM) | 1 (≈ 1.89 µM) | 8 (≈ 15.1 µM) | 1 (≈ 1.89 µM) | 2 (≈ 3.78 µM) | 2 (≈ 3.78 µM) | 1 (≈ 1.89 µM) | 0.25 (≈ 0.472 µM) | 0.25 (≈ 0.472 µM) | 2 (≈ 3.78 µM)
7 | CC(=O)NC[C@H]1CN(c2ccc(N(C)C3CCN(C(=O)/C=C/c4ccc([N+](=O)[O-])cc4)CC3)c(F)c2)C(=O)O1 | 4 (≈ 7.41 µM) | 8 (≈ 14.8 µM) | > 16 | > 16 | > 16 | > 16 | > 16 | > 16 | > 16 | > 16 | > 16 | 8 (≈ 14.8 µM) | > 16 | 8 (≈ 14.8 µM) | > 16
8 | CC(=O)NC[C@H]1CN(c2ccc(N(C)C3CCN(C(=O)/C=C/C4CCCCC4)CC3)c(F)c2)C(=O)O1 | 8 (≈ 16 µM) | > 16 | > 16 | 8 (≈ 16 µM) | > 16 | 8 (≈ 16 µM) | 8 (≈ 16 µM) | 8 (≈ 16 µM) | 8 (≈ 16 µM) | 8 (≈ 16 µM) | > 16 | 4 (≈ 7.99 µM) | 8 (≈ 16 µM) | 8 (≈ 16 µM) | > 16
9 | CC(=O)NC[C@H]1CN(c2ccc(N(C)C3CCN(C(=O)/C=C/c4c[nH]c5ccccc45)CC3)c(F)c2)C(=O)O1 | 2 (≈ 3.75 µM) | 4 (≈ 7.5 µM) | 8 (≈ 15 µM) | > 16 | 8 (≈ 15 µM) | > 16 | > 16 | 8 (≈ 15 µM) | 8 (≈ 15 µM) | 8 (≈ 15 µM) | > 16 | 2 (≈ 3.75 µM) | 8 (≈ 15 µM) | 4 (≈ 7.5 µM) | 8 (≈ 15 µM)
10 | CC(=O)NC[C@H]1CN(c2ccc(N(C)C3CCN(C(=O)/C=C/c4ccc(CO)o4)CC3)c(F)c2)C(=O)O1 | > 16 | > 16 | > 16 | > 16 | > 16 | > 16 | > 16 | > 16 | > 16 | > 16 | > 16 | > 16 | > 16 | > 16 | > 16
11 | CC(=O)NC[C@H]1CN(c2ccc(N3CCN(C(=O)CO)CC3)c(F)c2)C(=O)O1 [EPEREZOLID] | 0.5 (≈ 1.27 µM) | 2 (≈ 5.07 µM) | 2 (≈ 5.07 µM) | 2 (≈ 5.07 µM) | 1 (≈ 2.54 µM) | 2 (≈ 5.07 µM) | – | 1 (≈ 2.54 µM) | – | 2 (≈ 5.07 µM) | > 16 | 1 (≈ 2.54 µM) | 0.25 (≈ 0.634 µM) | – | 0.25 (≈ 0.634 µM)
12 | CC(=O)NC[C@H]1CN(c2ccc(N3CCOCC3)c(F)c2)C(=O)O1 [LINEZOLID] | 1 (≈ 2.96 µM) | 2 (≈ 5.93 µM) | – | – | 1 (≈ 2.96 µM) | – | – | – | – | 1 (≈ 2.96 µM) | > 16 | 1 (≈ 2.96 µM) | – | 1 (≈ 2.96 µM) | 0.5 (≈ 1.48 µM)
13 | CC(=O)NC[C@H]1CN(c2ccc(N3CCN(Cc4ccc([N+](=O)[O-])o4)CC3)c(F)c2)C(=O)O1 [RANBEZOLID] | 0.25 (≈ 0.542 µM) | 0.5 (≈ 1.08 µM) | – | 2 (≈ 4.33 µM) | 1 (≈ 2.17 µM) | 1 (≈ 2.17 µM) | 1 (≈ 2.17 µM) | 1 (≈ 2.17 µM) | 2 (≈ 4.33 µM) | 1 (≈ 2.17 µM) | > 16 | 0.5 (≈ 1.08 µM) | 0.25 (≈ 0.542 µM) | 0.25 (≈ 0.542 µM) | 2 (≈ 4.33 µM)
